# This is one part of a sample in which hits are shown more often than they occur.
# S1P3 antag = S1P3 receptor antagonists, primary screen, cell-based | CHO S1P3 NFAT-BLA reporter, FRET fluorescence, antagonist mode | AID 485, 2006 | inhibition, % at 4.98 µM | hit rate 0.27% among 170,000;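 active = inhibition above the plate cutoff, the mean inhibition of test wells on that plate plus 3 SD, cut at about 28% in these data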;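 also: cells challenged with S1P at its EC80 of 0.8 µM; blue over green emission ratio from cleaved BLA substrate after 4 h stimulation; 0% = S1P-stimulated wells and 100% = unstimulated DMSO-only wells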
# Target sequence (Q99500 whole entry, looked up): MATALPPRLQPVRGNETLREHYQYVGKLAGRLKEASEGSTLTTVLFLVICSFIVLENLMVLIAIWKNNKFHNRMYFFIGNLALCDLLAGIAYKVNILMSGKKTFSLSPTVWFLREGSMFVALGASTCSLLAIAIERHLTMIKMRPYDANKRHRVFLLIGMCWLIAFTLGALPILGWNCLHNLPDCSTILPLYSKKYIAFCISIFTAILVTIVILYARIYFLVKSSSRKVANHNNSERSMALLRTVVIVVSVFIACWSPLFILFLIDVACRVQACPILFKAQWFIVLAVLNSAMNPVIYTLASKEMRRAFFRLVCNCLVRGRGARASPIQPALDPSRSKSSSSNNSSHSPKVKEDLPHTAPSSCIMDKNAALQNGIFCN
# S1P4 antag = S1P4 receptor antagonists, primary screen, cell-based | Sphingosine 1-phosphate receptor 4 (Homo sapiens), O95977 | S1P4-expressing cells, antagonist mode, reporter read-out | inhibition, % at 4.98 µM | hit rate 0.26% among 220,000; in the data active = inhibition above about 29%;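 also: 0% = wells stimulated with agonist and 100% = vehicle wells without agonist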
# MDM2 E3 inh = MDM2-luciferase reporter signal enhancers, primary screen, MDM2 E3 ligase inhibitor project, cell-based, luminescence, 1536-well; cell-based MDM2 ubiquitination luciferase reporter, 2 h; 0 = plate control, 100 = twice control, blank-subtracted; signal enhancement, % at 5 µM; AID 1230, 2008; E3 ubiquitin-protein ligase Mdm2 (Homo sapiens), Q00987; hit rate 0.11% among 210,000;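 active = signal enhancement of 30% or more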;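 also: luminescence tracks abundance of the self-degrading MDM2-luciferase fusion protein; higher signal means inhibition of MDM2 E3 ligase activity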
#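 Timing – 2 h compound exposure at 37 °C · Assay system – mammalian cells stably expressing self-ubiquitinating, self-degrading MDM2 E3–luciferase fusion · Amount – 2000 cells seeded into each well · Measure – % luminescence enhancement versus blank-corrected plate control mean · Measured by – SteadyLite luminescence, 15 min reagent step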
# S1P4 ag = S1P4 receptor agonists, primary screen, cell-based; Sphingosine 1-phosphate receptor 4 (Homo sapiens), O95977; S1P4-expressing cell line, agonist reporter assay; activation, % at 4.98 µM; hit rate 0.35% among 220,000; AID 1509, 2009; in the data active = activation above about 11%;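 also: 0% = DMSO vehicle and 100% = reference agonist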
# Lmaj promast = Leishmania major promastigote growth inhibition, primary screen; Leishmania major promastigotes, resazurin fluorescence viability; inhibition, % at 10 µM; hit rate 9% among 200,000; AID 1063, 2008; in the data active = inhibition above about 50%;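 also: promastigotes grown with compound for 44 hours at 28 °C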
# Active calls of the source: *; · = no result shown.
SMILES,S1P3 antag,S1P4 antag,MDM2 E3 inh,S1P4 ag,Lmaj promast
CCOC(=O)CSC1=NC(=O)CS1,-89.8,-0.1,-10.3,-0.3,-4.2
COc1cc2c(cc1NC(=O)COC(=O)c1ccc(C(C)(C)C)cc1)oc1ccccc12,-8.5,0.7,-2.9,-0.2,-9.9
CCCC(=O)OCC(=O)NCc1ccc(Cl)cc1,-8.9,-8.0,-7.9,1.1,-15.1
O=C(NNc1ccc([N+](=O)[O-])cc1)c1ccccc1Cl,-9.5,-19.5,-27.6,-1.4,-11.2
COc1ccc(CN(C)CC(=O)Nc2cc3oc4ccccc4c3cc2OC)c(OC)c1,-2.6,-11.4,-8.2,0.6,96.6*
CC(C)c1[nH]nc2c1C(C1C=CCCC1)C(C#N)=C(N)O2 (stereo not given),2.7,-5.6,-5.9,-1.9,·
O=C1/C(=C/c2ccc(O)c(O)c2)SC(=S)N1Nc1ccccc1,-3.9,1.8,-7.2,-0.3,78.4*
Nc1nc(NCCOCCO)nc(NCC2CCCO2)c1[N+](=O)[O-] (stereo not given),-10.6,1.7,-14.5,-0.9,·
Cc1ccc(OCc2nnc(SCc3cc(=O)[nH]c4ccccc34)n2-c2ccccc2)cc1,0.5,-15.1,-4.4,-0.3,72.6*
Cc1ccc(SCC(=O)N2N=CCC2c2ccccc2)cc1 (stereo not given),-3.6,4.7,-15.9,-0.6,84.4*
CC(C)c1ccccc1NC(=S)NC1CCN(Cc2ccccc2)CC1,16.4,-13.2,-6.7,-0.6,74.4*
COc1ccc(-c2csc(Nc3ncccc3C)n2)cc1OC,·,-1.4,-5.3,-1.6,30.8
CCC/C(O)=N\S(=O)(=O)c1ccc(N=NN(C)C)cc1,·,-11.9,-6.4,-0.5,-9.9
Cc1ccc(N2C(=O)c3cccc4c(Oc5ccccc5[N+](=O)[O-])ccc(c34)C2=O)c(C)c1,2.1,-7.5,-7.0,-1.0,97.4*
Cc1nonc1C(=O)N/N=C/c1ccc([N+](=O)[O-])o1,-21.2,-14.0,-10.4,0.8,93.6*
N#Cc1c(NC(=O)c2ccccc2Cl)n(Cc2ccccc2)c2nc3ccccc3nc12,0.1,9.2,-23.6,2.8,-6.0
CC(C)(C)C1CCC(C(=O)OCC(=O)c2ccc[nH]2)CC1 (stereo not given),1.7,-7.6,-11.2,-1.0,56.9*
O=C(Nc1nnc(-c2ccccn2)o1)c1cccc(Cl)c1,-20.2,-5.3,-2.4,-2.1,51.1*
Cc1oc(S(=O)(=O)N2CCOCC2)cc1C(=O)Nc1ccc(Cl)cc1,5.2,-3.9,-4.8,1.3,·
O=C(Nc1nc(-c2ccccn2)cs1)C1CC(=O)N(c2ccc3c(c2)OCCO3)C1 (stereo not given),9.6,-10.8,2.6,1.1,100.1*
CCOC(=O)c1sc2nc(NC(=O)C3CC3)sc2c1C,-11.2,-12.4,-3.4,-0.8,1.6
COc1ccccc1OCCCCOc1ccccc1F,·,4.8,-5.5,0.9,-5.2
O=C(CN1CCOCC1)N1N=C(c2cccs2)CC1c1cccs1 (stereo not given),0.9,-5.9,4.3,-0.9,-5.7
COc1cc(C(=O)N/N=C/c2ccc(OC)c(CN3CCN(c4ccc(F)cc4)CC3)c2)ccc1O,-2.2,8.0,·,-2.5,6.2
CCC/C(=N/NC(=O)c1ccccc1Cl)c1ccccc1,-9.9,3.6,1.1,-0.1,95.1*
SMILES,S1P3 antag,S1P4 antag,MDM2 E3 inh,S1P4 ag,Lmaj promast
CCCCC(CC)CN1C(=O)/C(=C/c2ccncc2)SC1=S (stereo not given),·,-2.1,-26.8,2.2,96.5*
CCn1c2ccccc2c2cc(NC(=O)CSc3nnc(-c4ccccc4)o3)ccc21,·,-8.7,-17.0,-3.0,84.6*
C/C(=N\NC(N)=S)C1(C)CCCCC1,1.1,3.9,-10.2,1.8,24.8
CCN(CC)S(=O)(=O)c1cccc(C(=O)Nc2cc3oc4ccccc4c3cc2OC)c1,10.6,-11.4,-4.2,1.4,79.8*
CCOc1ccccc1Nc1nnc(SCC(=O)NC(=O)c2cccn2C)s1,-13.0,-23.7,-5.3,0.2,55.7*
CN1C2CCC1/C(=C\c1ccccc1)C(=O)/C2=C\c1ccccc1,·,2.4,-20.0,-0.3,93.8*
CN(CC1CCCO1)S(=O)(=O)c1ccc(C(=O)Nc2nc(-c3ccccn3)cs2)cc1 (stereo not given),25.7,-9.2,-5.1,-0.3,100.3*
COc1cccc(C2CC(c3ccccc3)=NN2S(=O)(=O)c2ccc(C)cc2)c1OC (stereo not given),-1.6,-9.3,-6.4,0.7,61.1*
O=C(CSc1nnc(CN2CCCCC2)n1-c1ccccc1)c1ccc2c(c1)OCO2,2.2,-4.0,-20.0,-3.6,-7.4
O=C(/C=C/c1ccc(Cl)cc1)N(c1ccccn1)C1CCCCC1,-4.5,-10.5,-14.3,0.3,83.2*
O=C(Nc1ccccc1N1CCOCC1)c1cccc(NS(=O)(=O)c2ccc(F)c(F)c2)c1,-7.7,-16.5,-5.0,-1.2,70.4*
CCOc1ccc(C(=O)NCc2ccccc2)cc1Br,10.6,-27.1,2.0,0.7,-2.8
O=C(c1ccccc1)N1CCN(c2ncnc3sc4c(c23)CCC4)CC1,·,-0.3,-16.7,-0.1,62.7*
CCOC(=O)C1CCCN(c2nc(C)nc3c2oc2ccccc23)C1 (stereo not given),·,-10.1,-14.3,0.1,8.8
COc1ccc2cc(/C=N/O)c(Cl)nc2c1,11.0,-0.2,-11.4,-0.1,-5.2
CCOC(=O)N1CCN=C1SCc1ccc(Cl)c(Cl)c1,-2.6,-11.0,-15.4,-2.0,2.5
O=C(N/N=C/c1cc([N+](=O)[O-])ccc1O)C1C2CCCCC21 (stereo not given),-0.6,-16.6,4.8,1.3,92.2*
Cc1cc(C)c2oc(-c3ccc(C)c(NC(=S)NC(=O)/C=C/c4ccco4)c3)nc2c1,·,7.5,7.2,-2.1,71.3*
O=C(c1ccccc1)C1Oc2ccccc2C2CC(c3cccs3)=NN12 (stereo not given),-0.7,-4.5,-1.5,-1.4,64.7*
COc1ccccc1C(=O)N1CCN(C(=O)COc2cccc(C)c2)CC1,3.1,-14.7,-11.4,0.6,-3.2
Cc1[nH]c2ccccc2c1C(c1ccncc1)N1CCN(c2ccccn2)CC1 (stereo not given),-4.0,4.1,6.6,-0.1,30.4
COC(=O)Nc1ccc(S(=O)(=O)Nc2ccc(C)cc2)cc1,·,2.6,-0.8,-2.8,-18.9
CCOC(=O)c1cccc(NC(=O)C2CCN(S(=O)(=O)c3cccs3)CC2)c1,·,0.2,-32.0,1.5,8.6
CNc1ccc(C(O)(C(F)(F)F)C(F)(F)F)cc1C(O)(C(F)(F)F)C(F)(F)F,9.7,15.8,-11.5,-2.0,98.3*
O=C(O)C1C2CCC(O2)C1C(=O)Nc1ccc(O)cc1 (stereo not given),-10.0,-25.0,-4.6,0.2,39.0

# Compound activity (PubChem)
